# Measurements taken from ChEMBL document CHEMBL1955814, “Tailoring of integrin ligands: probing the charge capability of the metal ion-dependent adhesion site” (J Med Chem, 2012).
# What was measured:
# [1] = target: Integrin alpha-IIb/beta-3 (Homo sapiens, UniProt P05106+P08514); assay: Displacement of extracellular matrix protein fibrinogen from human integrin alpha2bbeta3 after 1 hr by competitive ELISA; assay type: protein-complex assay
# In short: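 Plates coated overnight at 4 °C with 10 μg/mL fibrinogen in carbonate buffer pH 9.6, blocked with 1% BSA in Tris buffer containing 1 mM Ca2+, Mg2+ and Mn2+. Inhibitor (0.00013−10 μM final) plus 2.5 μg/mL final soluble human αIIbβ3 for 1 h at RT. Bound integrin detected with anti-CD41b and peroxidase secondary antibody, A450.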
# [2] = Apparent permeability across human Caco2 cells after 30 to 150 mins; assay type: ADME, cell-based; details: Caco-2
# In short: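 Caco-2 monolayers, passage 52−60, grown 21−23 days on polycarbonate inserts (0.4 μm pores, 1.1 cm²) until TEER stable at 300−500 Ω cm². Apical-to-basolateral transport at 37 °C with shaking after 30 min buffer preincubation. Basolateral samples at 30, 60, 90, 120 and 150 min, replaced with fresh buffer. Mass balance done per compound.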
# Integrin alpha-IIb/beta-3, sequence (P05106 27-788 limits assumed): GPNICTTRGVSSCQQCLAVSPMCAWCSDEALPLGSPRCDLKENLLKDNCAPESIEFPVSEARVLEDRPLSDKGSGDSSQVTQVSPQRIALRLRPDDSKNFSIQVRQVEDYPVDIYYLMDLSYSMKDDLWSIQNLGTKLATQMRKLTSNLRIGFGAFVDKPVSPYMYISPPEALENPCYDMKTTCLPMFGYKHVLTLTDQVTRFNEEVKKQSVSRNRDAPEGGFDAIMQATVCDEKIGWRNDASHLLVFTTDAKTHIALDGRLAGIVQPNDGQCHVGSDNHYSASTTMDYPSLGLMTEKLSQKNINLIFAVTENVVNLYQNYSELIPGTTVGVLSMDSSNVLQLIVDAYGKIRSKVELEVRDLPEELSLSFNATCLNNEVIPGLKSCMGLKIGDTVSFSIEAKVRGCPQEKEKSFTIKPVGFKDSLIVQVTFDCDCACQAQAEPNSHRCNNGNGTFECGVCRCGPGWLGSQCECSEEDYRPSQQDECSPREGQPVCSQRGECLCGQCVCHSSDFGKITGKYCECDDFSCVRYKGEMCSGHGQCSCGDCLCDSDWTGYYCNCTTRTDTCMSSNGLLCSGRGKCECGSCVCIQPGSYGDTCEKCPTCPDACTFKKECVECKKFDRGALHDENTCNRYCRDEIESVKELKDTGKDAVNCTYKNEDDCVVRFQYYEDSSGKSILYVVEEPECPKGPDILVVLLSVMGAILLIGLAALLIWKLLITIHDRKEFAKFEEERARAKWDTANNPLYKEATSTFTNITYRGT
# Integrin alpha-IIb/beta-3, sequence (P08514 32-887 limits assumed): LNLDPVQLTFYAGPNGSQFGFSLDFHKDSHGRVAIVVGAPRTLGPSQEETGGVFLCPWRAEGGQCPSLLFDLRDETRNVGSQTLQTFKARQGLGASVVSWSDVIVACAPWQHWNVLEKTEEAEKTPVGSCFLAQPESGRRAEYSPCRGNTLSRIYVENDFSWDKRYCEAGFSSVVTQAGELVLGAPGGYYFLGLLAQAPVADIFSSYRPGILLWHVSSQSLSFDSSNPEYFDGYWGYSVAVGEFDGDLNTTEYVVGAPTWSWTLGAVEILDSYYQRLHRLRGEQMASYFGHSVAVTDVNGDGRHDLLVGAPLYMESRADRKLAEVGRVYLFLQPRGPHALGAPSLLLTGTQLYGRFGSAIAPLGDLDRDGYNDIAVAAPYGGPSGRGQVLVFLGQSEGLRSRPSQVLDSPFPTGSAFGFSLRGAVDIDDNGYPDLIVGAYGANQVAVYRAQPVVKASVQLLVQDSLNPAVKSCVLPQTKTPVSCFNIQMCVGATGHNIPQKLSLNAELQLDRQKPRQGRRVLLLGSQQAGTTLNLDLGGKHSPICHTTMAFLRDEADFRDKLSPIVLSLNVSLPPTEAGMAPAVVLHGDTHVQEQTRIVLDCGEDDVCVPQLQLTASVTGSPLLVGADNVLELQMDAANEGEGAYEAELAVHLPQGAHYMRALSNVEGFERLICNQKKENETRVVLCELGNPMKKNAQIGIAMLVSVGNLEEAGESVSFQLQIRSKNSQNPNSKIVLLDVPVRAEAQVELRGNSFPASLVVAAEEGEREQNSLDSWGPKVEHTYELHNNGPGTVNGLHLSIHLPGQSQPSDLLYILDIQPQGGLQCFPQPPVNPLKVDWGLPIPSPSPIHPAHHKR
# Integrin alpha-IIb/beta-3, sequence (P08514 891-1039 limits assumed): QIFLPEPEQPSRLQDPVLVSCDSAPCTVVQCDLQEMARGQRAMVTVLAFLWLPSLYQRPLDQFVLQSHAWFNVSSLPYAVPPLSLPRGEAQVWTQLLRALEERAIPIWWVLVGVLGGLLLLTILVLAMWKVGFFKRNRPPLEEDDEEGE
IC50 ([1]; read-out: IC50) [nM],Papp [2] [×10⁻⁶ cm/s],IC50 [1],Structure (SMILES)
1.2,< 0.01,,O=C(NC[C@H](NS(=O)(=O)c1ccccc1)[PH](=O)O)c1ccc(OCCC2CCNCC2)cc1
6.3,< 0.01,,O=C(NC[C@@H](NS(=O)(=O)c1ccccc1)[PH](=O)O)c1ccc(OCCC2CCNCC2)cc1
22.7,< 0.01,,O=C(NC[C@H](NS(=O)(=O)c1ccccc1)P(=O)(O)O)c1ccc(OCCC2CCNCC2)cc1
136,< 0.01,,O=C(NC[C@@H](NS(=O)(=O)c1ccccc1)P(=O)(O)O)c1ccc(OCCC2CCNCC2)cc1
3.3,< 0.01,,COP(=O)(O)[C@H](CNC(=O)c1ccc(OCCC2CCNCC2)cc1)NS(=O)(=O)c1ccccc1
1150,,,COP(=O)(O)[C@@H](CNC(=O)c1ccc(OCCC2CCNCC2)cc1)NS(=O)(=O)c1ccccc1
62.5,,,O=C(NC[C@H](NS(=O)(=O)c1ccccc1)P(O)(O)=S)c1ccc(OCCC2CCNCC2)cc1
1320,,,O=C(NC[C@@H](NS(=O)(=O)c1ccccc1)P(O)(O)=S)c1ccc(OCCC2CCNCC2)cc1
4.4,,,O=C(NC[C@@H](NS(=O)(=O)c1ccccc1)C(=O)O)c1ccc(OCCC2CCNCC2)cc1
,,Not Active,COP(=O)(OC)[C@H](CNC(=O)c1ccc(OCCC2CCNCC2)cc1)NS(=O)(=O)c1ccccc1
,,Not Active,COP(=O)(OC)[C@@H](CNC(=O)c1ccc(OCCC2CCNCC2)cc1)NS(=O)(=O)c1ccccc1
0.81,,,O=C(NC[C@H](NS(=O)(=O)c1ccccc1)C(=O)O)c1ccc(OCCC2CCNCC2)cc1
,2.4,,OC[C@@H](O)[C@@H](O)[C@H](O)[C@H](O)CO [MANNITOL]
,< 0.01,,CCCCS(=O)(=O)N[C@@H](Cc1ccc(OCCCCC2CCNCC2)cc1)C(=O)O [TIROFIBAN]
